The text below walks through data of PubChem BioAssay.

In general, inhibition refers to the change of the read-out against control, counted positive when it falls.

Test [1] in a line: inhibitors of TNFa-induced NFkB p65 translocation, primary screen, imaging, HUVEC, MLSMR starter and 10KST1 sets (AID 438;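 active means inhibition above 20% together with a positive visual image hit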;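 further: compound added about 3h40 before a 20 min TNFalpha stimulation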;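 on inhibition: signal is the nuclear over cytoplasmic p65 intensity ratio per well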). To be noted: HUVEC TNFa-induced p65 nuclear translocation; cell count: measured here: nuclei count (cytotoxicity indicator), at 2.08 µM; inhibition: at 2 µM, stronger effect = higher value, 0% TNFa-plus-vehicle, 100% no-TNFa wells.
Test [2] in a line: inhibitors of E-selectin induction by TNFa, primary screen, imaging, HUVEC, immunofluorescence, MLSMR starter and 10KST1 sets (AID 487;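 active means visually confirmed hit in the image check and inhibition above 20%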;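 on inhibition: signal is fraction of cell area covered by stained E-selectin grains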;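 on nuclei count: 100% = median nuclei count of all wells on the same plate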). To be noted: HUVEC TNFalpha-induced E-selectin immunofluorescence imaging, at 2 µM; inhibition: stronger effect = higher value; nuclei count: measured here: cell number, toxicity.
The nature of test [3]: DUSP6 inhibitors restoring Erk phosphorylation by chemical complementation, primary imaging in DUSP6-transfected HeLa (AID 609).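 On inhibition: phospho-Erk level distribution per well compared with pooled transfected vehicle control wells.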 Particulars: HeLa MKP-3 transfected, phospho-Erk imaging KS statistic, at 10 µM, cells stimulated with TPA for 15 min.
The target in test [4] is Dual specificity protein phosphatase 6 (Homo sapiens) (UniProt Q16828). Described as above. Particulars: HeLa MKP-3 transfected, phospho-Erk imaging KS statistic; at 10 µM; stronger effect = higher value; cells stimulated with TPA for 15 min.
Test [5] concerns the target Voltage-gated potassium channel subunit beta-2 (Rattus norvegicus) (UniProt P62483). Nature of the test: KvBeta enzyme negative modulators, primary screen, biochemical, NADPH fluorescence (AID 622;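 active means fluorescence slope higher than the sample average by over 3 SD, cut at about -0.22 in these data, passing the limit was not always enough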;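 further: slope of raw intensity against log time taken from 70 to 1610 s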). To be noted: recombinant KvBeta, 4-cyanobenzaldehyde reduction, at 10 µM, stronger effect = higher value.
The target is the same in test [6]. In words: KvBeta positive modulators, primary screen, biochemical, NADPH fluorescence (AID 623;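 active means NADPH fluorescence slope more negative than the mean of all samples by about 3 SD, 99.7% confidence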;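 further: fluorescence intensity change per second fitted from 20 to 320 s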). To be noted: Recombinant KvBeta, NADPH fluorescence decrease slope, 10 min; at 10 µM; stronger effect = lower value.
For test [7], the target named is Alpha-2C adrenergic receptor (Homo sapiens) (UniProt P18825). Nature of the test: modulators of alpha2C/GIRK thallium flux, primary screen, cell-based, HEK293 alpha2C/GIRK1/2 (AID 624;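 active means fluorescence slope after compound addition differing from the mean of all screened samples at 99.7% confidence, in either direction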;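 further: slope of fluorescence ratio to pre-addition baseline per second over 15 to 24 s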). Particulars: thallium flux BTC fluorescence, at 10 µM, actives lie on both sides.
Test [8] is described as follows: inhibitors of larval lipid processing in zebrafish, primary screen, whole organism, PED6 fluorescence, gall bladder and intestine (AID 686;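 active means a full or partial loss of lipid-probe fluorescence in the fish gall bladder, intestine or both, judged by eye; inactive means no fluorescence loss, or compound toxic to the fish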;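 further: larvae 5 to 7 days old with five fish per well; signal comes from phospholipase A2 cleavage of quenched PED6 carried via bile; overnight exposure to compound and PED6 before scoring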). Particulars: Zebrafish larvae PED6 lipid processing, fluorescence scoring; screened at 20 µM (by protocol). In short, it runs like this:
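System: live zebrafish larvae aged 5-7 days, whole organism; measure: graded gall bladder and intestinal fluorescence inhibition per well; incubation: overnight exposure; reagent: ingested quenched lipid PED6 at 100 nM; signal: By-eye fluorescence microscopy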

Test [9] is described as follows: inhibitors of Chlamydomonas gravitaxis, primary screen, whole organism, Chlamydomonas reinhardtii, WT vs cilia-less mutant, absorbance, 96-well (AID 463189;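 active means inhibition at or above 50% relative to wild type and mutant plate controls; inactive means inhibition below 50%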;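 further: 0% = wild type cc124 cells in DMSO and 100% = ciliumless bld1 mutant cells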). To be noted: OD600 absorbance, 2 days, at 10 µM, stronger effect = higher value.
The mark [10] stands for this setting: measured here: cell density z-score.
Setting [11] is: measured here: nuclear c-Myc green intensity z-score.
Setting [12] is: measured here: nuclear pErk red intensity z-score, stronger effect = higher value.

Activity calls are given as the source filed them.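 How the source made its calls, unless noted: active means compounds giving at least 50% inhibition in the cell-based MKP-3 phosphatase rescue imaging test; inactive means the rest.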

Chain of Voltage-gated potassium channel subunit beta-2 (Rattus norvegicus) (P62483 whole entry, looked up): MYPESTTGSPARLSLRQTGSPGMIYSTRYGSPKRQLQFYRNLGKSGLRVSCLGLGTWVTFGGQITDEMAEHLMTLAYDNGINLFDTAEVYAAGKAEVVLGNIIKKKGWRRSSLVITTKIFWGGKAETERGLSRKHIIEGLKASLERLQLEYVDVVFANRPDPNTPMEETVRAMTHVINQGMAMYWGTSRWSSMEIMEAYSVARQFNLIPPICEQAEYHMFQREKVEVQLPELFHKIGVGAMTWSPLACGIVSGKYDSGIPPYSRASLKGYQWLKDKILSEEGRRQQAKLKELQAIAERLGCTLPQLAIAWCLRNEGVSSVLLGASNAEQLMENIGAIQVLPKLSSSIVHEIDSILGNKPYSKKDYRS
Chain of Dual specificity protein phosphatase 6 (Homo sapiens) (Q16828 whole entry, looked up): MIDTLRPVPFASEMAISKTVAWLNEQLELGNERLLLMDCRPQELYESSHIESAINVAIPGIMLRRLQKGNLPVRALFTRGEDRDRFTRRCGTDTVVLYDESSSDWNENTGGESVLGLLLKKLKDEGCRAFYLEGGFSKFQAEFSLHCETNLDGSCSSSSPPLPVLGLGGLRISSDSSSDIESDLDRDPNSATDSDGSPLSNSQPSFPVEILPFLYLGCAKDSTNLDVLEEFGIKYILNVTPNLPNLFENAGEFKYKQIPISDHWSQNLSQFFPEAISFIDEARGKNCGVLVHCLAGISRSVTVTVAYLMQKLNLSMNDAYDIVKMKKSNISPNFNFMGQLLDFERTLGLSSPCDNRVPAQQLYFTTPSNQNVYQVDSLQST
Chain of Alpha-2C adrenergic receptor (Homo sapiens) (P18825 whole entry, looked up): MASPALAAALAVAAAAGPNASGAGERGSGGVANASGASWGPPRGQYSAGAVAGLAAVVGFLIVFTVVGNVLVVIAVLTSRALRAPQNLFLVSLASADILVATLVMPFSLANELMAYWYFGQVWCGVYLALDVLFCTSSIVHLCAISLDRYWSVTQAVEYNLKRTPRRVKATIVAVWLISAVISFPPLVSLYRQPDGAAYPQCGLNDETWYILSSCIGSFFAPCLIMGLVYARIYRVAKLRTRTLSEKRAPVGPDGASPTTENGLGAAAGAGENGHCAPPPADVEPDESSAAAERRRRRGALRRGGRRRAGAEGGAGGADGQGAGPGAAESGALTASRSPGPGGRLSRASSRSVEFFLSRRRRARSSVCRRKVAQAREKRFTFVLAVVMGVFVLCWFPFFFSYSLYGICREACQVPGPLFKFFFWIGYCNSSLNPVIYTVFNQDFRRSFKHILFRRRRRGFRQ

On to `COc1cc(C2NC(=O)NC(C)=C2C(=O)Nc2cccc(C)c2C)cc(OC)c1OC` (stereo unspecified), for which the cell count in [1] came out at 566. In addition, the inhibition in test [1] was -3.3% (inactive); in test [2], -47.5% (inactive); in test [4] it was -2.91% (inactive); in test [9] it was -6.92% (inactive). The same molecule yielded a nuclei count in test [2] of 183%. Moreover, the z-score is 0.296 in test [3] (setting [10]), 0.344 in test [3] (setting [11]) and -0.592 in test [3] (setting [12]). The fluorescence slope in test [5] is -0.35 (inactive). Also, the NADPH fluorescence slope in test [6] was -1.5e-05 (inactive). Further, the slope in test [7] is 0.00551 (inactive). For the same molecule, the molecule was called inactive in test [8].

For `COc1cc(C2C(C(=O)c3ccc(C)o3)=C(O)C(=O)N2c2cc(C)on2)cc(OC)c1OC` (stereo unspecified), the cell count in [1] worked out at 531. Besides, the inhibition in [1] is -0.1% (inactive); in test [2] it was -101% (inactive); in test [4], 19.3% (inactive); in [9], -18.1% (inactive). For the same molecule, the nuclei count in test [2] was determined as 125%. Further, the z-score in test [3] (setting [10]) was 1.95; in test [3] (setting [11]) it was 0.514; in [3] (setting [12]) it was -0.298. Also, the fluorescence slope in test [5] is -0.507 (inactive). Further, the NADPH fluorescence slope in test [6] is -9.6e-06 (inactive). Moreover, the slope in test [7] was 0.00526 (inactive). Moreover, the molecule was called inactive in test [8].

On to `CCCCNC(=O)N1CCOCCOCCN(C(=O)NCCCC)CCOCCOCC1`, for which, in test [1], the cell count was 546. The inhibition was -15.4% (inactive) in test [1], -120% (inactive) in [2], 3.97% (inactive) in [4] and 17.8% (inactive) in [9]. Further, in test [2], the nuclei count was determined as 144%. In addition, the z-score is 1.2 in [3] (setting [10]), -1.56 in test [3] (setting [11]) and 0.0473 in test [3] (setting [12]). The fluorescence slope in [5] was -0.526 (inactive). For the same molecule, the NADPH fluorescence slope in [6] was -2.2e-05 (inactive). The slope in test [7] was 0.00599 (inactive). In [8], the molecule was called inactive.

For `CCCc1[nH]nc2c1C(c1c(C)nn(-c3ccccc3)c1Cl)C(C#N)=C(N)O2` (stereo unspecified), the cell count in test [1] was determined as 673. The inhibition was -3.2% (inactive) in [1], -234% (inactive) in test [2], 12.7% (inactive) in [4] and -5.65% (inactive) in test [9]. Besides, the nuclei count in test [2] was determined as 148%. For the same molecule, the figures for the z-score in test [3] (setting [10]), in test [3] (setting [11]) and in [3] (setting [12]) were 1.26, 0.14 and -0.117, respectively. Moreover, the fluorescence slope in [5] is -0.399 (inactive). Moreover, the NADPH fluorescence slope in test [6] is -1.9e-06 (inactive). Further, the slope in test [7] was 0.00594 (inactive). Further, the outcome in test [8] was inactive.

For the molecule `CC1(C)Cc2nc(N)c(C(=O)NCCO)cc2CO1`, in test [1], the cell count came to 668. In addition, the inhibition in test [1] is -10.5% (inactive); in test [2], 15.2% (inactive); in test [4], -3.98% (inactive); in test [9] it was 6.5% (inactive). For the same molecule, the nuclei count in test [2] came out at 184%. The z-score was -0.73 in test [3] (setting [10]), 0.225 in [3] (setting [11]) and 0.421 in [3] (setting [12]). In addition, the fluorescence slope in test [5] was -0.476 (inactive). Moreover, in test [6], the NADPH fluorescence slope was -3e-05 (inactive). Also, the slope in [7] was 0.00417 (inactive). In [8], the call was inactive.

On to `Fc1ccc(OCCOCCNCC2CCCO2)cc1` (stereo unspecified), for which the cell count in test [1] worked out at 369. The inhibition in test [1] was 0.4% (inactive); in [2] it was -35.4% (inactive); in test [4], 15.1% (inactive); in test [9] it was 43.6% (inactive). For the same molecule, in test [2], the nuclei count is 84.5%. In addition, the z-score in test [3] (setting [10]) came to 0.189; in test [3] (setting [11]), 0.788; in test [3] (setting [12]) it was 0.463. Further, in test [5], the fluorescence slope was -0.557 (inactive). Further, in test [6], the NADPH fluorescence slope is -4.4e-05 (inactive). In addition, in test [7], the slope is 0.00452 (inactive). In addition, the molecule was classed as inactive in [8].

As for `CCCCCc1ccc(-c2ccc(=O)[nH]n2)cc1`, the cell count in [1] was found to be 455. For the same molecule, the inhibition in test [1] was -1.5% (inactive); in [2] it was -85% (inactive); in [4], 15.1% (inactive); in test [9], -28.2% (inactive). Also, in [2], the nuclei count turned out to be 107%. Further, the z-score in test [3] (setting [10]) was 1.16; in test [3] (setting [11]) it was -0.256; in [3] (setting [12]), -1.03. The fluorescence slope in [5] was -0.516 (inactive). In test [6], the NADPH fluorescence slope was -2.1e-05 (inactive). Besides, the slope in test [7] is 0.00535 (inactive). In test [8], the molecule was classed as inactive.
